{
  "source": "paper PMC9623233",
  "about": "(Clinical Cancer Research, 2022)",
  "key": {"[1]": {"experiment": "Phase I safety and tolerability: adverse events", "assay_type": "in vivo, human", "outline": "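Open-label 3+3 escalation of intravenous test compound. Each 4-week cycle was four weekly or two biweekly doses; later arms were biweekly with dexamethasone prophylaxis, or every 3 weeks. AEs were graded by NCI CTCAE v4.0, with laboratory tests, pulmonary function (entry FVC >70%, DLCOc >60%), vital signs, ECG and examination. DLT window: two cycles (8 weeks; 6 weeks for 3-weekly dosing).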"}, "[2]": {"tested_on": "high-grade serous ovarian cancer", "experiment": "Antitumor activity: RECIST v1.1 response and time on treatment", "assay_type": "in vivo, human"}, "[3]": {"tested_on": "α-FR–overexpressing preclinical model", "experiment": "Combination of CT900 and PARP inhibition, growth inhibition", "assay_type": "cell-based", "conditions": "Supplementary Fig. S3"}, "[4]": {"conditions": "ref previous unpublished trial Eudra CT 2009-012933-31; cited from earlier work"}, "[5]": {"conditions": "12 mg/m^2/q2Wk expansion, worst grade G1"}, "[6]": {"conditions": "12 mg/m^2/q2Wk expansion, worst grade G2"}, "[7]": {"conditions": "12 mg/m^2/q2Wk expansion, worst grade G3"}, "[8]": {"conditions": "12 mg/m^2/q2Wk with and without steroid, Total, all grades"}, "[9]": {"conditions": "12 mg/m^2/q2Wk-steroid expansion, worst grade G1"}, "[10]": {"conditions": "12 mg/m^2/q2Wk-steroid expansion, worst grade G2"}, "[11]": {"conditions": "12 mg/m^2/q2Wk-steroid expansion, worst grade G3"}},
  "data": [
    {"compound": "C#CCN(c1ccc(C(=O)N[C@@H](CCC(=O)N[C@H](CCC(=O)O)C(=O)O)C(=O)O)cc1)[C@H]1CCc2cc3nc(CO)[nH]c(=O)c3cc21", "note": "[CT900, N-[4-[2-propyn-1-yl[(6S)-4,6,7,8-tetrahydro-2-(hydroxymethyl)-4-oxo-3H-cyclopenta [g]quinazolin-6-yl]amino]benzoyl]-l-gamma-glutamyl-D-glutamic acid]", "values": [
      {"measurement": "Anemia, treatment-related", "setting": "[1]; [5]", "result": "2 (8) n (%)"},
      {"measurement": "Aspartate aminotransferase increased, treatment-related", "setting": "[1]; [5]", "result": "3 (12) n (%)"},
      {"measurement": "Chills, treatment-related", "setting": "[1]; [5]", "result": "2 (8) n (%)"},
      {"measurement": "Cough, treatment-related", "setting": "[1]; [5]", "result": "8 (32) n (%)"},
      {"measurement": "Decreased appetite, treatment-related", "setting": "[1]; [5]", "result": "3 (12) n (%)"},
      {"measurement": "Diarrhea, treatment-related", "setting": "[1]; [5]", "result": "4 (16) n (%)"},
      {"measurement": "Fatigue, treatment-related", "setting": "[1]; [5]", "result": "12 (48) n (%)"},
      {"measurement": "Nausea, treatment-related", "setting": "[1]; [5]", "result": "8 (32) n (%)"},
      {"measurement": "Pneumonitis, treatment-related", "setting": "[1]; [5]", "result": "0 (0) n (%)"},
      {"measurement": "Pyrexia, treatment-related", "setting": "[1]; [5]", "result": "3 (12) n (%)"},
      {"measurement": "Vomiting, treatment-related", "setting": "[1]; [5]", "result": "4 (16) n (%)"},
      {"measurement": "Anemia, treatment-related", "setting": "[1]; [6]", "result": "2 (8) n (%)"},
      {"measurement": "Aspartate aminotransferase increased, treatment-related", "setting": "[1]; [6]", "result": "1 (4) n (%)"},
      {"measurement": "Chills, treatment-related", "setting": "[1]; [6]", "result": "1 (4) n (%)"},
      {"measurement": "Cough, treatment-related", "setting": "[1]; [6]", "result": "0 (0) n (%)"},
      {"measurement": "Decreased appetite, treatment-related", "setting": "[1]; [6]", "result": "0 (0) n (%)"},
      {"measurement": "Diarrhea, treatment-related", "setting": "[1]; [6]", "result": "1 (4) n (%)"},
      {"measurement": "Fatigue, treatment-related", "setting": "[1]; [6]", "result": "1 (4) n (%)"},
      {"measurement": "Nausea, treatment-related", "setting": "[1]; [6]", "result": "4 (16) n (%)"},
      {"measurement": "Pneumonitis, treatment-related", "setting": "[1]; [6]", "result": "4 (16) n (%)"},
      {"measurement": "Pyrexia, treatment-related", "setting": "[1]; [6]", "result": "0 (0) n (%)"},
      {"measurement": "Vomiting, treatment-related", "setting": "[1]; [6]", "result": "0 (0) n (%)"},
      {"measurement": "Anemia, treatment-related", "setting": "[1]; [7]", "result": "0 (0) n (%)"},
      {"measurement": "Aspartate aminotransferase increased, treatment-related", "setting": "[1]; [7]", "result": "0 (0) n (%)"},
      {"measurement": "Chills, treatment-related", "setting": "[1]; [7]", "result": "0 (0) n (%)"},
      {"measurement": "Cough, treatment-related", "setting": "[1]; [7]", "result": "0 (0) n (%)"},
      {"measurement": "Decreased appetite, treatment-related", "setting": "[1]; [7]", "result": "0 (0) n (%)"},
      {"measurement": "Diarrhea, treatment-related", "setting": "[1]; [7]", "result": "1 (4) n (%)"},
      {"measurement": "Fatigue, treatment-related", "setting": "[1]; [7]", "result": "0 (0) n (%)"},
      {"measurement": "Nausea, treatment-related", "setting": "[1]; [7]", "result": "0 (0) n (%)"},
      {"measurement": "Pneumonitis, treatment-related", "setting": "[1]; [7]", "result": "0 (0) n (%)"},
      {"measurement": "Pyrexia, treatment-related", "setting": "[1]; [7]", "result": "0 (0) n (%)"},
      {"measurement": "Vomiting, treatment-related", "setting": "[1]; [7]", "result": "0 (0) n (%)"},
      {"measurement": "Anemia, treatment-related", "setting": "[1]; [8]", "result": "8 (20) n (%)"},
      {"measurement": "Aspartate aminotransferase increased, treatment-related", "setting": "[1]; [8]", "result": "7 (18) n (%)"},
      {"measurement": "Chills, treatment-related", "setting": "[1]; [8]", "result": "4 (10) n (%)"},
      {"measurement": "Cough, treatment-related", "setting": "[1]; [8]", "result": "9 (23) n (%)"},
      {"measurement": "Decreased appetite, treatment-related", "setting": "[1]; [8]", "result": "4 (10) n (%)"},
      {"measurement": "Diarrhea, treatment-related", "setting": "[1]; [8]", "result": "9 (23) n (%)"},
      {"measurement": "Fatigue, treatment-related", "setting": "[1]; [8]", "result": "21 (53) n (%)"},
      {"measurement": "Nausea, treatment-related", "setting": "[1]; [8]", "result": "16 (40) n (%)"},
      {"measurement": "Pneumonitis, treatment-related", "setting": "[1]; [8]", "result": "8 (20) n (%)"},
      {"measurement": "Pyrexia, treatment-related", "setting": "[1]; [8]", "result": "7 (18) n (%)"},
      {"measurement": "Vomiting, treatment-related", "setting": "[1]; [8]", "result": "4 (10) n (%)"},
      {"measurement": "Anemia, treatment-related", "setting": "[1]; [9]", "result": "1 (6.7) n (%)"},
      {"measurement": "Aspartate aminotransferase increased, treatment-related", "setting": "[1]; [9]", "result": "3 (20) n (%)"},
      {"measurement": "Chills, treatment-related", "setting": "[1]; [9]", "result": "1 (6.7) n (%)"},
      {"measurement": "Cough, treatment-related", "setting": "[1]; [9]", "result": "1 (6.7) n (%)"},
      {"measurement": "Decreased appetite, treatment-related", "setting": "[1]; [9]", "result": "1 (6.7) n (%)"},
      {"measurement": "Diarrhea, treatment-related", "setting": "[1]; [9]", "result": "2 (13.3) n (%)"},
      {"measurement": "Fatigue, treatment-related", "setting": "[1]; [9]", "result": "6 (40) n (%)"},
      {"measurement": "Nausea, treatment-related", "setting": "[1]; [9]", "result": "4 (26.7) n (%)"},
      {"measurement": "Pneumonitis, treatment-related", "setting": "[1]; [9]", "result": "1 (6.7) n (%)"},
      {"measurement": "Pyrexia, treatment-related", "setting": "[1]; [9]", "result": "4 (26.7) n (%)"},
      {"measurement": "Vomiting, treatment-related", "setting": "[1]; [9]", "result": "0 (0) n (%)"},
      {"measurement": "Anemia, treatment-related", "setting": "[1]; [10]", "result": "1 (6.7) n (%)"},
      {"measurement": "Aspartate aminotransferase increased, treatment-related", "setting": "[1]; [10]", "result": "0 (0) n (%)"},
      {"measurement": "Chills, treatment-related", "setting": "[1]; [10]", "result": "0 (0) n (%)"},
      {"measurement": "Cough, treatment-related", "setting": "[1]; [10]", "result": "0 (0) n (%)"},
      {"measurement": "Decreased appetite, treatment-related", "setting": "[1]; [10]", "result": "0 (0) n (%)"},
      {"measurement": "Diarrhea, treatment-related", "setting": "[1]; [10]", "result": "0 (0) n (%)"},
      {"measurement": "Fatigue, treatment-related", "setting": "[1]; [10]", "result": "2 (13.3) n (%)"},
      {"measurement": "Nausea, treatment-related", "setting": "[1]; [10]", "result": "0 (0) n (%)"},
      {"measurement": "Pneumonitis, treatment-related", "setting": "[1]; [10]", "result": "3 (20) n (%)"},
      {"measurement": "Pyrexia, treatment-related", "setting": "[1]; [10]", "result": "0 (0) n (%)"},
      {"measurement": "Vomiting, treatment-related", "setting": "[1]; [10]", "result": "0 (0) n (%)"},
      {"measurement": "Anemia, treatment-related", "setting": "[1]; [11]", "result": "2 (13.3) n (%)"},
      {"measurement": "Aspartate aminotransferase increased, treatment-related", "setting": "[1]; [11]", "result": "0 (0) n (%)"},
      {"measurement": "Chills, treatment-related", "setting": "[1]; [11]", "result": "0 (0) n (%)"},
      {"measurement": "Cough, treatment-related", "setting": "[1]; [11]", "result": "0 (0) n (%)"},
      {"measurement": "Decreased appetite, treatment-related", "setting": "[1]; [11]", "result": "0 (0) n (%)"},
      {"measurement": "Diarrhea, treatment-related", "setting": "[1]; [11]", "result": "1 (6.7) n (%)"},
      {"measurement": "Fatigue, treatment-related", "setting": "[1]; [11]", "result": "0 (0) n (%)"},
      {"measurement": "Nausea, treatment-related", "setting": "[1]; [11]", "result": "0 (0) n (%)"},
      {"measurement": "Pneumonitis, treatment-related", "setting": "[1]; [11]", "result": "0 (0) n (%)"},
      {"measurement": "Pyrexia, treatment-related", "setting": "[1]; [11]", "result": "0 (0) n (%)"},
      {"measurement": "Vomiting, treatment-related", "setting": "[1]; [11]", "result": "0 (0) n (%)"},
      {"measurement": "Drug-related, predominantly low-grade pneumonitis", "setting": "[1]; all patients, 10/109", "result": 9, "unit": "%"},
      {"measurement": "Fatal pneumonitis", "setting": "[1]; during the trial", "result": "no cases of fatal pneumonitis"},
      {"measurement": "Recommended phase II dose/schedule", "setting": "[1]; intravenous", "result": 12, "unit": "mg/m^2/q2Wk"},
      {"measurement": "Drug-related NCI CTCAE ≥grade 3 events", "setting": "[1]; qWk schedule 1-6 mg/m^2, 21 patients: anemia, cellulitis, pneumonitis", "result": "three"},
      {"measurement": "RECIST v1.1 response rate", "setting": "[2]; 6 mg/m^2/q2Wk, medium and high α-FR, 0/9", "result": 0, "unit": "%"},
      {"measurement": "Patients who received treatment for ≥16 weeks", "setting": "[2]; 12 mg/m^2/q2Wk, medium and high α-FR, 5/25", "result": 20, "unit": "%"},
      {"measurement": "RECIST v1.1 response rate", "setting": "[2]; 12 mg/m^2/q3Wk, medium and high α-FR, 1/5", "result": 20, "unit": "%"},
      {"measurement": "Partial responses", "setting": "[2]; dose escalation cohort, high-grade serous ovarian cancer, 4 of 11", "result": 36.4, "unit": "%"},
      {"measurement": "Overall response rate (ORR)", "setting": "[2]; expansion cohorts, regardless of α-FR status, 14/64", "result": 21.9, "unit": "%"},
      {"measurement": "Effect of combination of CT900 and PARP inhibition", "setting": "[3]", "result": "synergistic growth inhibition"},
      {"measurement": "Median cumulative dose at which pulmonary toxicity occurred", "setting": "[4]", "result": 162, "unit": "mg/m^2"}
    ]}
  ]
}
